Test results as given in ChEMBL document CHEMBL4689842, “EUbOPEN Chemogenomics Library wave 1” (2021).
Where “and” joins values, the source holds several entries; their conditions need not be identical. Equal values may be shown once.

Tested on: U2OS
Experiment: Multiplex assay against U2OS
Assay type: toxicity, cell-based
Settings: human
How it was run: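 Per cents of healthy-nucleus cells form the tubulin, mitochondrial-mass and membrane-permeability phenotype values. Live cells were stained at seeding with Hoechst33342, BioTracker Green Microtubule Cytoskeleton Dye, MitoTracker Red and Annexin V Alexa Fluor 680. After compound addition they were imaged on a CQ1 microscope at 37°C and 5% CO2, and CellPathfinder machine-learning gating split them into Hoechst high-intensity objects or normal cells, normal cells into healthy, pyknosed or fragmented nuclei, and pyknosed cells into mitotic or apoptotic.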

[1] = 12 h, 1 µM, compound concentration 1 uM, replicate 1
[2] = 12 h, 1 µM, compound concentration 1 uM, replicate 2
[3] = 12 h, 10 µM, compound concentration 10 uM, replicate 1
[4] = 12 h, 10 µM, compound concentration 10 uM, replicate 2
[5] = 24 h, 1 µM, compound concentration 1 uM, replicate 1
[6] = 24 h, 1 µM, compound concentration 1 uM, replicate 2
[7] = 24 h, 10 µM, compound concentration 10 uM, replicate 1
[8] = 24 h, 10 µM, compound concentration 10 uM, replicate 2
[9] = 48 h, 1 µM, compound concentration 1 uM, replicate 1
[10] = 48 h, 1 µM, compound concentration 1 uM, replicate 2
[11] = 48 h, 10 µM, compound concentration 10 uM, replicate 1
[12] = 48 h, 10 µM, compound concentration 10 uM, replicate 2

Cc1c(-c2ccc(O)cc2)n(Cc2ccc(OCCN3CCCCCC3)cc2)c2ccc(O)cc12 [BAZEDOXIFENE]
Population Apoptotic (%) [1]: 58% | Population Fragmented Nuclei (%) [1]: 22% | Population Healthy Nuclei (%) [1]: 67% | Population Hoechst High Intensity Objects (%) [1]: 15% | Population Membrane Permeable-Phenotype (%) [1]: 3% | Population Mitochondria Different-Phenotype (%) [1]: 13% | Population Mitotic Cells (%) [1]: 41% | Population Normal (%) [1]: 84% | Population Pyknosed Nuclei (%) [1]: 9% | Population Tubulin-Different-Phenotype (%) [1]: 20% | Total Cell Count [1]: 144 | Population Apoptotic (%) [2]: 0% | Population Fragmented Nuclei (%) [2]: 13% | Population Healthy Nuclei (%) [2]: 81% | Population Hoechst High Intensity Objects (%) [2]: 10% | Population Membrane Permeable-Phenotype (%) [2]: 5% | Population Mitochondria Different-Phenotype (%) [2]: 20% | Population Mitotic Cells (%) [2]: 100% | Population Normal (%) [2]: 89% | Population Pyknosed Nuclei (%) [2]: 4% | Population Tubulin-Different-Phenotype (%) [2]: 17% | Total Cell Count [2]: 48 | Population Apoptotic (%) [3]: 41% | Population Fragmented Nuclei (%) [3]: 24% | Population Healthy Nuclei (%) [3]: 43% | Population Hoechst High Intensity Objects (%) [3]: 4% | Population Membrane Permeable-Phenotype (%) [3]: 23% | Population Mitochondria Different-Phenotype (%) [3]: 97% | Population Mitotic Cells (%) [3]: 58% | Population Normal (%) [3]: 95% | Population Pyknosed Nuclei (%) [3]: 32% | Population Tubulin-Different-Phenotype (%) [3]: 98% | Total Cell Count [3]: 190 | Population Apoptotic (%) [4]: 60% | Population Fragmented Nuclei (%) [4]: 7% | Population Healthy Nuclei (%) [4]: 56% | Population Hoechst High Intensity Objects (%) [4]: 2% | Population Membrane Permeable-Phenotype (%) [4]: 26% | Population Mitochondria Different-Phenotype (%) [4]: 100% | Population Mitotic Cells (%) [4]: 40% | Population Normal (%) [4]: 97% | Population Pyknosed Nuclei (%) [4]: 36% | Population Tubulin-Different-Phenotype (%) [4]: 100% | Total Cell Count [4]: 42 | Population Apoptotic (%) [5]: 24% | Population Fragmented Nuclei (%) [5]: 15% | Population Healthy Nuclei (%) [5]: 66% | Population Hoechst High Intensity Objects (%) [5]: 11% | Population Membrane Permeable-Phenotype (%) [5]: 3% | Population Mitochondria Different-Phenotype (%) [5]: 9% | Population Mitotic Cells (%) [5]: 76% | Population Normal (%) [5]: 88% | Population Pyknosed Nuclei (%) [5]: 17% | Population Tubulin-Different-Phenotype (%) [5]: 11% | Total Cell Count [5]: 157 | Population Apoptotic (%) [6]: 11% | Population Fragmented Nuclei (%) [6]: 8% | Population Healthy Nuclei (%) [6]: 75% | Population Hoechst High Intensity Objects (%) [6]: 3% | Population Membrane Permeable-Phenotype (%) [6]: 2% | Population Mitochondria Different-Phenotype (%) [6]: 6% | Population Mitotic Cells (%) [6]: 88% | Population Normal (%) [6]: 96% | Population Pyknosed Nuclei (%) [6]: 15% | Population Tubulin-Different-Phenotype (%) [6]: 15% | Total Cell Count [6]: 60 | Population Apoptotic (%) [7]: 73% | Population Fragmented Nuclei (%) [7]: 32% | Population Healthy Nuclei (%) [7]: 26% | Population Hoechst High Intensity Objects (%) [7]: 4% | Population Membrane Permeable-Phenotype (%) [7]: 50% | Population Mitochondria Different-Phenotype (%) [7]: 100% | Population Mitotic Cells (%) [7]: 26% | Population Normal (%) [7]: 95% | Population Pyknosed Nuclei (%) [7]: 40% | Population Tubulin-Different-Phenotype (%) [7]: 98% | Total Cell Count [7]: 213 | Population Apoptotic (%) [8]: 68% | Population Fragmented Nuclei (%) [8]: 22% | Population Healthy Nuclei (%) [8]: 30% | Population Hoechst High Intensity Objects (%) [8]: 20% | Population Membrane Permeable-Phenotype (%) [8]: 75% | Population Mitotic Cells (%) [8]: 31% | Population Normal (%) [8]: 80% | Population Pyknosed Nuclei (%) [8]: 47% | Population Tubulin-Different-Phenotype (%) [8]: 100% | Total Cell Count [8]: 50 | Population Apoptotic (%) [9]: 53% | Population Fragmented Nuclei (%) [9]: 11% | Population Healthy Nuclei (%) [9]: 80% | Population Hoechst High Intensity Objects (%) [9]: 7% | Population Membrane Permeable-Phenotype (%) [9]: 2% | Population Mitochondria Different-Phenotype (%) [9]: 13% | Population Mitotic Cells (%) [9]: 46% | Population Normal (%) [9]: 92% | Population Pyknosed Nuclei (%) [9]: 8% | Population Tubulin-Different-Phenotype (%) [9]: 8% | Total Cell Count [9]: 197 | Population Apoptotic (%) [10]: 36% | Population Fragmented Nuclei (%) [10]: 14% | Population Healthy Nuclei (%) [10]: 75% | Population Hoechst High Intensity Objects (%) [10]: 3% | Population Membrane Permeable-Phenotype (%) [10]: 8% | Population Mitochondria Different-Phenotype (%) [10]: 16% | Population Mitotic Cells (%) [10]: 63% | Population Normal (%) [10]: 96% | Population Pyknosed Nuclei (%) [10]: 11% | Population Tubulin-Different-Phenotype (%) [10]: 22% | Total Cell Count [10]: 104 | Population Apoptotic (%) [11]: 95% | Population Fragmented Nuclei (%) [11]: 39% | Population Healthy Nuclei (%) [11]: 5% | Population Hoechst High Intensity Objects (%) [11]: 9% | Population Membrane Permeable-Phenotype (%) [11]: 77% | Population Mitotic Cells (%) [11]: 4% | Population Normal (%) [11]: 90% | Population Pyknosed Nuclei (%) [11]: 55% | Population Tubulin-Different-Phenotype (%) [11]: 88% | Total Cell Count [11]: 177 | Population Apoptotic (%) [12]: 100% | Population Fragmented Nuclei (%) [12]: 13% | Population Healthy Nuclei (%) [12]: 48% | Population Hoechst High Intensity Objects (%) [12]: 32% | Population Membrane Permeable-Phenotype (%) [12]: 92% | Population Mitochondria Different-Phenotype (%) [12]: 100% | Population Mitotic Cells (%) [12]: 0% | Population Normal (%) [12]: 67% | Population Pyknosed Nuclei (%) [12]: 37% | Population Tubulin-Different-Phenotype (%) [12]: 100% | Total Cell Count [12]: 43

O=C(NCCN1CCOCC1)c1ccc2c(c1)C(=O)c1ccc(Nc3ccc(F)c(NC(=O)c4ccccc4)c3)cc1CC2 [FS-694]
Population Apoptotic (%) [3]: 75% and 25% | Population Healthy Nuclei (%) [3]: 83% and 54% | Population Membrane Permeable-Phenotype (%) [3]: 67% and 52% | Population Mitochondria Different-Phenotype (%) [3]: 18% and 50% | Population Mitotic Cells (%) [3]: 25% and 74% | Population Normal (%) [3]: 95% and 53% | Population Pyknosed Nuclei (%) [3]: 8% and 13% | Population Tubulin-Different-Phenotype (%) [3]: 48% and 88% | Total Cell Count [3]: 178 and 187 | Population Fragmented Nuclei (%) [4]: 40% and 27% | Population Healthy Nuclei (%) [4]: 47% and 65% | Population Membrane Permeable-Phenotype (%) [4]: 53% and 54% | Population Mitotic Cells (%) [4]: 60% and 90% | Population Normal (%) [4]: 47% and 90% | Population Pyknosed Nuclei (%) [4]: 11% and 7% | Total Cell Count [4]: 150 and 127 | Population Apoptotic (%) [7]: 37% and 42% | Population Healthy Nuclei (%) [7]: 48% and 84% | Population Membrane Permeable-Phenotype (%) [7]: 54% and 41% | Population Mitotic Cells (%) [7]: 62% and 57% | Population Normal (%) [7]: 55% and 95% | Population Pyknosed Nuclei (%) [7]: 23% and 8% | Total Cell Count [7]: 224 and 170 | Population Apoptotic (%) [8]: 50% | Population Fragmented Nuclei (%) [8]: 45% and 17% | Population Healthy Nuclei (%) [8]: 39% and 76% | Population Membrane Permeable-Phenotype (%) [8]: 62% and 37% | Population Mitotic Cells (%) [8]: 50% | Population Normal (%) [8]: 47% and 91% | Population Pyknosed Nuclei (%) [8]: 14% and 5% | Total Cell Count [8]: 160 and 131
